The values that follow come from paper PMC3752840 (Journal of the American Chemical Society, 2013).

One test addresses T1, human calpain-I (Homo sapiens, UniProt P07384).
T1 sequence (P07384 1-714): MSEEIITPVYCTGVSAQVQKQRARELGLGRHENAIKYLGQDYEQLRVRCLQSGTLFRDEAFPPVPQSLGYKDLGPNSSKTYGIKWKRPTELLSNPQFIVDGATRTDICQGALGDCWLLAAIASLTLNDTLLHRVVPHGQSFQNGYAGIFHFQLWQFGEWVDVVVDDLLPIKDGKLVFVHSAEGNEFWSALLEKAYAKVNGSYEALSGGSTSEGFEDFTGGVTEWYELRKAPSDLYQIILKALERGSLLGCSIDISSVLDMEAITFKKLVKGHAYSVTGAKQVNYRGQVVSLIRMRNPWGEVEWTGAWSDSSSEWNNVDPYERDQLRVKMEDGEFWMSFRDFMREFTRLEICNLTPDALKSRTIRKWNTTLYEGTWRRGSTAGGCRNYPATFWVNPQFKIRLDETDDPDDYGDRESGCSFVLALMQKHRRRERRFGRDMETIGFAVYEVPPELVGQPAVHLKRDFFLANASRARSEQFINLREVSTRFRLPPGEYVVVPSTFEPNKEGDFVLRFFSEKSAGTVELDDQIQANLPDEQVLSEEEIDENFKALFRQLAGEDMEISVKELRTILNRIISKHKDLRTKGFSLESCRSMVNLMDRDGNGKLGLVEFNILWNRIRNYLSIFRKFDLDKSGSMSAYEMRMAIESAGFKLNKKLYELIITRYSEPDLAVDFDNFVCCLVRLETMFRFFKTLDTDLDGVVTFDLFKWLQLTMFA
T1 sequence (P04632 1-268 partner): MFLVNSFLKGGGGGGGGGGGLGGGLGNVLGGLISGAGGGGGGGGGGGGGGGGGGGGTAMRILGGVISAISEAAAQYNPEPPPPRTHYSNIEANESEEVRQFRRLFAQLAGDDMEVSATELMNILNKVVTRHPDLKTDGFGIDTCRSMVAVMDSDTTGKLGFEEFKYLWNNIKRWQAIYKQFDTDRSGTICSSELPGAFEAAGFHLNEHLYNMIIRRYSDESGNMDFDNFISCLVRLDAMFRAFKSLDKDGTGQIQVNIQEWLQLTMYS
Kind of test: Calpain IC50, Suc-LLVY-AMC fluorescence assay. In kind it is biochemical.

The target in test [1] is human 20S proteasome, chymotrypsin-like activity (Homo sapiens, UniProt P28074). Kind of test: Proteasome inhibition assay, chymotrypsin-like activity. In kind it is biochemical. In short, it runs like this:
(§1)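 Human 20S proteasome (1 nM) in 10 mM Tris-HCl, 0.035% SDS, pH 7.4, preincubated with test compound for 15 min at RT. Fluorogenic substrate then added at 5 µM: Suc-LLVY-AMC for chymotrypsin-like activity, Z-LLE-AMC for caspase-like activity. Fluorescence read at 380/460 nm; IC50 calculated from initial rates.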

Test [2] addresses human 20S proteasome, caspase-like activity (Homo sapiens, UniProt P28072). Kind of test: Proteasome inhibition assay, caspase-like activity. In kind it is biochemical. The essentials: as §1
The subject of test [3] is MM.M1S multiple myeloma cell line. The test is classed as cell-based, human. The conditions noted are these: 72 h, CellTiter-Glo; compound 3 no inhibition up to 80 µM.
The subject of test [4] is FR4 multiple myeloma cell line. The test is classed as cell-based, human. To be noted: 72 h.
In test [5] the test system is U-937 histiocytic lymphoma cell line. In kind it is cell-based, human. To be noted: 72 h.
Another test addresses human 20S proteasome (Homo sapiens, UniProt P28072+P28074). Kind of test: Proteasome inhibition assay. The test is classed as biochemical. To be noted: two proteasome activities, which is which not stated.
A further test addresses T2, papain (Carica papaya, UniProt P00784).
T2 sequence (P00784 134-345): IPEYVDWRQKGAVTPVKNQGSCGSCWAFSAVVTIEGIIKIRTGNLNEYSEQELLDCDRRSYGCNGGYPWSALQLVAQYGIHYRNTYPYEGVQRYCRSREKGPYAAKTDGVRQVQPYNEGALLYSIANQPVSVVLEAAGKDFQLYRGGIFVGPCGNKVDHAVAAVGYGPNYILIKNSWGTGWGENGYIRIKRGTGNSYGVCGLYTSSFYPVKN
Kind of test: biochemical.

Setting [6] is: CellTiter-Glo, compound 3 no inhibition up to 80 µM.

Several values for one entry are separate records, joined by “and”; a condition that tells them apart may be missing. Equal values may be shown once. Square brackets hold non-standard residues; d marks the D form. Peptide text beside a SMILES is read from it. * marks the point of attachment. Heptanoyl = CCCCCCC(=O)*; Octanoyl = CCCCCCCC(=O)*

`CC[C@H](C)[C@H](N)C(=O)N[C@@H](CCC(N)=O)C(=O)N[C@H](C(=O)N[C@H](CCC(N)=O)C(=O)N[C@H](C(=O)N[C@H](C=O)Cc1ccccc1)C(C)C)[C@@H](C)CC` [Compound 3] (H-IQI[dQ]VF-aldehyde): the IC50 on human calpain-I turned out to be 1800 ± 300 nM; in test [1], 430 ± 80 nM; in test [2], 330 ± 70 nM; on papain, 70 ± 10 nM. Also, the “IC50 cell line MM.M1S” value in test [3] is given as “No inhibition”. In test [4] (setting [6]), the “IC50 cell line FR4” value was “No inhibition”. Also, in test [5] (setting [6]), the “IC50 cell line U-937” value is reported as “No inhibition”. Also, the “fold higher potency against the proteasome than 1 and 2” value at human 20S proteasome was 6 fold and 10 fold.
For `CCCCCCC(=O)N[C@H](C(=O)N[C@@H](CCC(N)=O)C(=O)N[C@H](C(=O)N[C@H](CCC(N)=O)C(=O)N[C@H](C(=O)N[C@H](C=O)Cc1ccccc1)[C@@H](C)CC)[C@@H](C)CC)[C@@H](C)CC` [Compound 2] (Heptanoyl-IQI[dQ]IF-aldehyde; N-terminus assumed), the IC50 against human calpain-I was determined as 2700 ± 400 nM; in test [1], 3300 ± 300 nM; in test [2], 2300 ± 700 nM; in test [4] it was 30000 ± 10000 nM; against papain it was 350 ± 30 nM.
Turning to `CCCCCCCC(=O)N[C@H](C(=O)N[C@@H](CCC(N)=O)C(=O)N[C@H](C(=O)N[C@H](CCC(N)=O)C(=O)N[C@H](C(=O)N[C@H](C=O)Cc1ccccc1)C(C)C)[C@@H](C)CC)[C@@H](C)CC` [Compound 1] (Octanoyl-IQI[dQ]VF-aldehyde; N-terminus assumed), the IC50 on human calpain-I was 2900 ± 300 nM; in test [1], 4900 ± 300 nM; in test [2], 2300 ± 200 nM; in test [5], 13000 ± 1000 nM; against papain, 160 ± 40 nM.

One may read the IC50 as the concentration that inhibits the measured activity by half. A low value points to higher potency.
